Results from ChEMBL document CHEMBL2331079, “Antibacterial and antiplasmodial constituents of Beilschmiedia cryptocaryoides” (J Nat Prod, 2013).
Converted amounts (≈) assume the structure as drawn.

Tests used:
[1] = test system: Escherichia coli; test: Antibacterial activity against Escherichia coli 6r3 by paper disk diffusion method; assay type: functional
In short: (§1)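 Strains taken from the lab's own culture collection. Tested by paper disk diffusion, following the group's earlier published method. Each MIC was determined in triplicate.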

[2] = test system: Stutzerimonas stutzeri; test: Antibacterial activity against Pseudomonas stutzeri A1501 by paper disk diffusion method; assay type: functional; in short: as §1
[3] = test system: Serratia plymuthica; test: Antibacterial activity against Serratia plymuthica C48 by paper disk diffusion method; assay type: functional; in short: as §1
[4] = test system: Acinetobacter calcoaceticus; test: Antibacterial activity against Acinetobacter calcoaceticus DSM 586 by paper disk diffusion method; assay type: functional; in short: as §1
[5] = test system: Plasmodium falciparum; test: Antiplasmodial activity against chloroquine-sensitive Plasmodium falciparum NF54 after 48 hrs by [3H]-hypoxanthine incorporation assay; assay type: functional, organism-based
In short: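 Asexual blood-stage parasites in hypoxanthine-free RPMI 1640 with HEPES, NaHCO3, neomycin and Albumax, in human A+ erythrocytes (2.5% hematocrit, 0.3% parasitemia). Eleven 3-fold dilutions (100 to 0.002 μg/mL) from DMSO stocks. Incubated at 37 °C in 4% CO2/3% O2/93% N2. 3H-hypoxanthine (0.5 μCi) added at 48 h, then 24 h more. Read by scintillation counting. IC50 is the mean of two independent assays.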

[6] = test system: L6; test: Cytotoxicity against rat L6 cells after 70 hrs by Alamar Blue assay; details: L6, 70 h

| SMILES | MIC [1] [µg/mL] | MIC [2] [µg/mL] | MIC [3] [µg/mL] | MIC [4] [µg/mL] | IC50 [5] [µM] | IC50 [6] [µM] |
| --- | --- | --- | --- | --- | --- | --- |
| CC1(C)S[C@@H]2[C@H](NC(=O)[C@H](N)c3ccccc3)C(=O)N2[C@H]1C(=O)O [AMPICILLIN] | 5 (≈ 14.3 µM) | 20 (≈ 57.2 µM) | 20 (≈ 57.2 µM) | 5 (≈ 14.3 µM) |  |  |
| CCCCCC[C@@H]1[C@H]2C=C[C@H]3C(C(=O)O)=C[C@H](O)[C@@H]4C[C@@H]1[C@@H]2[C@H]43 [CRYPTOBEILIC ACID A] | 10 (≈ 31.6 µM) | > 50 | > 50 | > 50 | 17.7 | 59.5 |
| CCCCCC[C@@H]1[C@H]2C=C[C@H]3C(C(=O)O)=C[C@@H](O)[C@@H]4C[C@@H]1[C@@H]2[C@H]43 [CRYPTOBEILIC ACID B] | 20 (≈ 63.2 µM) | 10 (≈ 31.6 µM) | > 50 | 20 (≈ 63.2 µM) | 5.35 | 20.4 |
| O=C(O)C1=CC(=O)[C@@H]2C[C@H]3[C@H](Cc4ccc5c(c4)OCO5)[C@H]4C=C[C@@H]1[C@@H]2[C@H]43 [CRYPTOBEILIC ACID C] | > 50 | > 50 | > 50 | > 50 | 14 | 59.3 |
| CCCCCC[C@@H]1[C@H]2C=C[C@@H]3[C@@H]4[C@H]2[C@H]1C[C@H]4C=C[C@H]3C(=O)O [CRYPTOBEILIC ACID D] | 50 (≈ 166 µM) | > 50 | > 50 | > 50 | 10.8 | 61 |
| CN1CCN(c2cc3c(cc2F)c(=O)c(C(=O)O)cn3-c2ccc(F)cc2)CC1 [DIFLOXACIN] | 5 (≈ 12.5 µM) | 20 (≈ 50.1 µM) | 20 (≈ 50.1 µM) | 5 (≈ 12.5 µM) |  |  |
| COc1cc([C@@H]2c3cc4c(cc3[C@H](O)[C@H]3COC(=O)[C@H]23)OCO4)cc(OC)c1OC [PODOFILOX] |  |  |  |  |  | 0.008 |
| O=C(O)[C@@H]1C=C[C@@H]2C[C@H]3[C@H](Cc4ccc5c(c4)OCO5)[C@H]4C=C[C@@H]1[C@@H]2[C@H]43 [TSANGIBEILIN B] | 50 (≈ 143 µM) | > 50 | > 50 | > 50 | 8.2 | 21.5 |
